Here are results for 6 molecules from ChEMBL document CHEMBL3797137, “New ligands of the ghrelin receptor based on the 1,2,4-triazole scaffold by introduction of a second chiral center” (Bioorg Med Chem Lett, 2016).

Active and inactive are the calls of the source. The rule behind the calls is not given here.

Assay [1] concerns the target T1, Growth hormone secretagogue receptor type 1 (Homo sapiens, UniProt Q92847). Put plainly: Inverse agonist activity at human GHS-R1a expressed in HEK293T cells after 45 mins by HTRF-based IP3 turnover assay. The conditions noted are these: for Emax: HEK-293T. Type of assay: functional, cell-based, HEK-293T.
Assay [2] addresses T1, Growth hormone secretagogue receptor type 1. Nature of the assay: Competitive binding affinity to human SNAP-tagged GHS-R1a expressed in HEK293T cells incubated at 4 degC for 3 hrs or at room temperature for 1 hr by Tag-lite assay. The format is cell-based, HEK-293T. A digest of the protocol:
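Tag-lite binding measured by FRET between terbium cryptate attached to SNAP-tag-fused GHS-R1a and a red fluorescent high-affinity ghrelin ligand. Ki obtained from the fluorescent binding data.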

Assay [3] has the same target. Put plainly: Antagonist activity at human GHS-R1a expressed in HEK293T cells assessed as inhibition of ghrelin-induced stimulation after 45 mins by HTRF-based IP3 turnover assay. The conditions noted are these: HEK-293T. The format is functional, cell-based. On the technique in general: TR-FRET usually uses a lanthanide donor and a delayed reading to cut background.

Assay [4] shares this target. Put plainly: Antagonist activity at human GHS-R1a transfected in CHO cells assessed as inhibition of ghrelin-induced intracellular calcium mobilization measured over 60 secs by fluo-4AM dye-based fluorometric method. Type of assay: functional, cell-based. On the technique in general: A change in cytosolic calcium serves as a functional read-out for many receptors and channels.

Assay [5] has the same target. Put plainly: Partial agonist activity at human GHS-R1a expressed in HEK293T cells at 10^-5 M after 45 mins by HTRF-based IP3 turnover assay. The format is functional, cell-based. The conditions noted are these: HEK-293T.
The target is the same in assay [6]. Nature of the assay: Antagonist activity at human GHS-R1a transfected in mouse LTK cells after 6 hrs by CRE/luciferase reporter gene assay in presence of ghrelin and rolipram. The format is functional, cell-based. A digest of the protocol:
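Mouse LTK- cells stably carrying a CMV minimal promoter–3×CRE–luciferase construct, incubated 6 h with rolipram, saturating ghrelin and varied compound concentrations. Cells were then lysed and luminescence read. IC50 fitted from the curves.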
For orientation: Reporter assays use an easily measured gene product as a stand-in for the process of interest.

Assay [7] shares this target. Nature of the assay: Displacement of [125I]-His9-ghrelin from human GHS-R1a transfected in pig LLC PK-1 cell membranes after 60 mins by gamma counting method. A digest of the protocol: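 Competition binding on membranes from LLC PK-1 cells transfected with GHS-R1a, using 0.3 nM ¹²⁵I-His9-ghrelin against increasing compound concentrations. Ki derived from the binding curves.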

Assay [8] shares this target. Nature of the assay: Antagonist activity at human GHS-R1a expressed in HEK293T cells assessed as inhibition of ghrelin-induced stimulation at 10^-5 M after 45 mins by HTRF-based IP3 turnover assay. Type of assay: functional, cell-based. The conditions noted are these: HEK-293T.

T1 sequence (Q92847 whole entry): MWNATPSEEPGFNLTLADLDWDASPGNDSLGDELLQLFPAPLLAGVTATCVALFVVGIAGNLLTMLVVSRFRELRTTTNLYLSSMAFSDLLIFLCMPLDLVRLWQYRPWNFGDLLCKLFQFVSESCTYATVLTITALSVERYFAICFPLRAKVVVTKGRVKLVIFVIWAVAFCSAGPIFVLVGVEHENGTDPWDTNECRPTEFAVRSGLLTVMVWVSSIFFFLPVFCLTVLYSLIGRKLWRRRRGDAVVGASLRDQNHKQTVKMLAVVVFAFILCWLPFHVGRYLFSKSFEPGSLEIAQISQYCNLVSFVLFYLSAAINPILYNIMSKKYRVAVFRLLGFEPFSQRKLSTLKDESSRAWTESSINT

`CC(C)C[C@H](NC(=O)[C@H](CC(C)C)NC(=O)[C@@H](Cc1c[nH]c2ccccc12)NC(=O)[C@H](Cc1ccccc1)NC(=O)[C@@H](Cc1c[nH]c2ccccc12)NC(=O)[C@@H](N)CCCCN)C(N)=O`: in assay [1], the concentration for a half-maximal effect (EC50) came out at 100 nM and the Emax is -55%. Moreover, the inhibitory constant (Ki) in assay [2] was determined as 255 nM.

In assay [2], `COc1ccc(Cn2c([C@@H](Cc3c[nH]c4ccccc34)NC(=O)CO)nnc2[C@@H](Cc2c[nH]c3ccccc23)NC(=O)[C@H](CC(C)C)NC(=O)[C@H](CC(C)C)NC(C)=O)cc1` gave an inhibition constant Ki of 3 nM. Further, in assay [3], the Emax worked out at 0%.

`COc1ccc(Cn2c([C@@H](Cc3ccccc3)NC(C)=O)nnc2[C@@H](Cc2c[nH]c3ccccc23)NC(=O)C2=CCCCO2)cc1`: the figures for the concentration for half-maximal inhibition (IC50) in assay [4] and in assay [6] were 4 nM and 3 nM, respectively. For the same molecule, the result in assay [5] was Active. Further, the inhibition constant (Ki) in assay [7] was 9 nM.

Take `COc1ccc(Cn2c([C@@H](Cc3c[nH]c4ccccc34)NC(=O)[C@H](CC(C)C)NC(=O)[C@H](CC(C)C)NC(C)=O)nnc2[C@@H](Cc2c[nH]c3ccccc23)NC(=O)[C@@H](N)CCCCN)cc1`: in assay [1], the 50% effective concentration (EC50) is 70 nM and the Emax is -37%. In addition, the affinity in assay [2] corresponds to a Ki of 110 nM.

Take `COc1ccc(Cn2c([C@@H](Cc3ccccc3)NC(C)=O)nnc2[C@@H](Cc2c[nH]c3ccccc23)NC(=O)c2cc(F)cc(F)n2)cc1`: the concentration for half-maximal inhibition (IC50) in assay [4] and in assay [6] was 4 nM throughout. Besides, in assay [5], the outcome was Active. In addition, the affinity in assay [7] corresponds to a Ki of 11 nM.

Turning to `COc1ccc(Cn2c([C@@H](Cc3ccccc3)NC(C)=O)nnc2[C@@H](Cc2c[nH]c3ccccc23)NC(=O)CO)cc1`, in assay [8], the inhibition entry was “Active”. The IC50 amounted to 2 nM in assay [4] and 8 nM in assay [6]. Moreover, the result in assay [5] was Active. The same molecule gave a Ki in assay [7] of 0.8 nM.

One may read the EC50 as the concentration giving half of the maximal effect. Low readings indicate greater potency, high ones weaker potency. As usually defined, the Ki is a dissociation constant, usually derived from enzyme kinetics or from competition with a known ligand. One may read the IC50 as the concentration that gives 50% inhibition.
